What is called EC50 is the concentration at which the effect is half-maximal. Usually half-life stands for the time needed for the level to fall by half in the phase considered.

A value given as a limit tells only on which side of the number the result lay.

Data on six compounds can be found in ChEMBL document CHEMBL4393665 (Eur J Med Chem, 2019).

The target of series [1] is T1, ATP-dependent translocase ABCB1 (Homo sapiens, UniProt P08183). Briefly: Inhibition of P-gp in human K562/DOX cells assessed as drug level causing 50% increase in nuclear pirarubicin concentration incubated for 30 mins by spectroflurometry. Particulars: read-out: I0.5. The format is cell-based. In a few lines: (§1)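 Pirarubicin uptake into nuclei was measured in P-gp-overexpressing, doxorubicin-resistant K562/DOX cells. [I]0.5 is the modulator concentration giving a half-maximal increase (α = 0.5) in nuclear pirarubicin concentration. αmax is the maximum increase obtainable in resistant cells. Mean ± SE of three independent experiments.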
T1 sequence (P08183 whole entry): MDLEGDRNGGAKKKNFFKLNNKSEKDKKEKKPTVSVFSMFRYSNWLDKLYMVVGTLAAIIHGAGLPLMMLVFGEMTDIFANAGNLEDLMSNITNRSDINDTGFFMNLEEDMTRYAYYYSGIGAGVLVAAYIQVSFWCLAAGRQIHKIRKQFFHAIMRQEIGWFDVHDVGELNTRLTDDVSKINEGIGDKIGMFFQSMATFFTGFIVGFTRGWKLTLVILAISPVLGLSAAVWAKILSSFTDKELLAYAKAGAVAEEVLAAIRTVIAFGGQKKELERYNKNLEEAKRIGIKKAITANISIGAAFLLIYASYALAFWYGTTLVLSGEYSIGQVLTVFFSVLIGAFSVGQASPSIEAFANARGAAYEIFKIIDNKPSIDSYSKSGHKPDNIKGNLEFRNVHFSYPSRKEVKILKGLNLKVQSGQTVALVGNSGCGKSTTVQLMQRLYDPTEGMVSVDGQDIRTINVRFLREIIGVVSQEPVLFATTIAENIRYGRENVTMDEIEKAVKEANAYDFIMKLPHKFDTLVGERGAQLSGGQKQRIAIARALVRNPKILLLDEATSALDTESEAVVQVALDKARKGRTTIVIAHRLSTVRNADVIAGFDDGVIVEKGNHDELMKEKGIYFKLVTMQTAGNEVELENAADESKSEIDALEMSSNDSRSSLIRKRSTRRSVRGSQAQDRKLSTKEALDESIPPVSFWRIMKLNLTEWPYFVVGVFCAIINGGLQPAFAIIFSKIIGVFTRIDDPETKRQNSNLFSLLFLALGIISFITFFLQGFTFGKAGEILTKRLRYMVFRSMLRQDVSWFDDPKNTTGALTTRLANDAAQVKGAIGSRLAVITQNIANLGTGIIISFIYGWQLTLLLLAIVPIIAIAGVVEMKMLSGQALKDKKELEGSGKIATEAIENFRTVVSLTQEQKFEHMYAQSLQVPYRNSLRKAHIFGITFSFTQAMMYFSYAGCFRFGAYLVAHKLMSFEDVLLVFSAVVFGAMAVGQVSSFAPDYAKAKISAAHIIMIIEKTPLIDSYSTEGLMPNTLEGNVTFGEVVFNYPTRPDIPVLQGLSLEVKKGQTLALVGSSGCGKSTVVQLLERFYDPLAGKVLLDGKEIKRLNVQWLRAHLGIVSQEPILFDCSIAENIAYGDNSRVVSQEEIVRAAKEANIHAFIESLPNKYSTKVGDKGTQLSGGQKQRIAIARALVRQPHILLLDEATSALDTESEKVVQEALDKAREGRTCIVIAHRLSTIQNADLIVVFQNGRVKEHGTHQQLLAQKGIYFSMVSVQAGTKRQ

For series [2], the target named is T2, Broad substrate specificity ATP-binding cassette transporter ABCG2 (Homo sapiens, UniProt Q9UNQ0).
T2 sequence (Q9UNQ0 whole entry): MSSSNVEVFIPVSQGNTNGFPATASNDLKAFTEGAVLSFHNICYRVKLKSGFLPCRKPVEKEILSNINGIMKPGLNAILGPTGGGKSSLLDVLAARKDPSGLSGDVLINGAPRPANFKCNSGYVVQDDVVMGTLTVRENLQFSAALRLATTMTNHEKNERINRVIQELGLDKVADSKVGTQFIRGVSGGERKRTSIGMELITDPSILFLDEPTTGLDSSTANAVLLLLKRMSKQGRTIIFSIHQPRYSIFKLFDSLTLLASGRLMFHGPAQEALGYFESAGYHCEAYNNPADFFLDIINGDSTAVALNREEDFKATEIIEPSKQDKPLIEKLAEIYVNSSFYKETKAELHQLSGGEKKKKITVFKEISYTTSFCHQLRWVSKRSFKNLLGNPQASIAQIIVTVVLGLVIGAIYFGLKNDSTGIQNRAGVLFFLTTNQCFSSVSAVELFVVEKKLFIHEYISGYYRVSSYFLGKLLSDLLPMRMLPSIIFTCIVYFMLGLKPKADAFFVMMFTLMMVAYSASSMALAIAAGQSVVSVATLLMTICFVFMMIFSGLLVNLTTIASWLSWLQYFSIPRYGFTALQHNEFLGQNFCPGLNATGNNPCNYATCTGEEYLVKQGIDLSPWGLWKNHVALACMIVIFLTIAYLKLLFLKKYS
Briefly: Inhibition of BCRP (unknown origin) in MDCK-BCRP assessed as inhibtion of hoechst 33342 transport incubated for 30 mins by fluorescence assay.

Series [3] addresses T1, ATP-dependent translocase ABCB1. Briefly: Inhibition of P-gp in human K562/DOX cells assessed as drug level causing maximum increase in nuclear pirarubicin concentration incubated for 30 mins by spectroflurometry relative to control. The format is cell-based. To be noted: 0.5 h. An outline of the steps: as §1
Series [4] in a line: Half life in human plasma at 1 uM by LC-MS/MS analysis. The format is ADME, cell-free. In a few lines: (§2)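 Samples were incubated in phosphate buffer or human plasma and analysed by LC-MS/MS in product ion scan mode. Analyte concentration was monitored over incubation time. The slope of ln(concentration) versus time gave the first-order degradation rate constant k, and t1/2 was calculated from k. Ketoprofen ethyl ester served as a reference to confirm that the plasma batch was enzymatically active.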

The nature of series [5]: Half life in PBS at 1 uM by LC-MS/MS analysis. The series is classed as physicochemical. In a few lines:
as §2

Series [6] concerns the target T1, ATP-dependent translocase ABCB1. Briefly: Inhibition of P-glycoprotein-mediated Rhodamine-123 efflux in human K562/DOX cells assessed as […] at 1 uM […] by flow cytometry relative to control. The format is cell-based. Particulars: 0.5 h. Also noted: scale not given: the % may be the effect or the level left. An outline of the steps:
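K562/DOX cells were loaded with 5 µM rhodamine-123 for 30 min. They were then washed and held 10 min in rhodamine-free medium, with or without modulator at 1.0 µM. Verapamil at 3.0 µM was the reference. Flow cytometry median fluorescence after efflux was divided by that after uptake and expressed as a percentage. Mean ± SE of three independent experiments.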

Series [7] has the same target. Briefly: Inhibition of P-glycoprotein (unknown origin) in MDCK-MDR1 assessed as reduction of ATP consumption pre-incubated for 2 hrs followed by substrate addition shaken for 5 mins by luminescence assay. The series is classed as cell-based. To be noted: mdck-mdr1, 5 min.
Series [8] shares this target. Nature of the series: Inhibition of P-glycoprotein-mediated Rhodamine-123 efflux in human K562 cells assessed as Rhodamine-123 accumulation at 1 uM preincubated for 15 mins followed by Rhodamine-123 addition measured after 30 mins by flow cytometry. The series is classed as cell-based. To be noted: k562, 0.5 h. (In general: Flow cytometry measures light scatter and fluorescence of single cells or particles in a stream.)

For series [9] the target is unchanged. Nature of the series: Inhibition of P-glycoprotein (unknown origin) in MDCK-MDR1 assessed as inhibtion of calcein-AM transport incubated for 30 mins by fluorescence assay. The format is cell-based.
A short description of series [10]: Drug degradation in human plasma at 1 uM measured upto 120 mins by LC-MS/MS analysis. The series is classed as ADME, cell-free. Particulars: 2 h. An outline of the steps:
as §2

With `COc1cc(/C=C/C(=O)OCCCN(C)CCCCCCCOC(=O)c2c3ccccc3cc3ccccc23)cc(OC)c1OC`, in series [1], the IC50 turned out to be 40 nM. For the same compound, the EC50 was 3000 nM in [2] and 260 nM in series [9]. Moreover, the Alpha max in series [3] was determined as 0.88. In addition, the half-life at 1 µM in series [4] and in series [5] was > 4 h each time. In addition, the Activity in series [6] was 84.7%. The “inhibition (INH)” value in [7] and in [8] was “Not Active” each time.

In the case of `COc1cc(/C=C/C(=O)OCCCCCCN(C)CCCCOC(=O)c2c3ccccc3cc3ccccc23)cc(OC)c1OC`, in series [1], the IC50 was determined as 20 nM. In addition, the results for the EC50 in [2] and in series [9] were 3800 nM and 520 nM, respectively. Besides, in series [3], the Alpha max was 0.94. Moreover, the half-life at 1 µM in [4] and in [5] was > 4 h each time. The Activity in [6] was found to be 92.8%. Besides, the “inhibition (INH)” value in [7] and in [8] was “Not Active” throughout.

Turning to `COc1cc(/C=C/C(=O)OCCCN(C)CCCCCCOC(=O)c2cc(OC)c(OC)c(OC)c2)cc(OC)c1OC`, the IC50 in series [1] came out at 390 nM. The Stability entry in [10] was “Unstable”. The Alpha max in series [3] stood at 0.99. The figures for the half-life at 1 µM in series [4] and in [5] were 0.65 h and > 4 h, respectively.

Take `COc1cc(/C=C/C(=O)OCCCCCCCN(C)CCCOC(=O)c2cc(OC)c(OC)c(OC)c2)cc(OC)c1OC`: in series [1], the IC50 was 60 nM. The EC50 in series [2] was 8100 nM; in series [9] it was 210 nM. The Alpha max in [3] turned out to be 0.99. Besides, the half-life at 1 µM in series [4] and in [5] was > 4 h in each case. Moreover, the Activity in [6] is reported as 58.4%. Moreover, the “inhibition (INH)” value in series [7] and in series [8] was “Not Active” throughout.

As for `COc1cc(/C=C/C(=O)OCCCCN(C)CCCCCCOC(=O)c2c3ccccc3cc3ccccc23)cc(OC)c1OC`, the IC50 in series [1] amounted to 10 nM. The EC50 was 3300 nM in series [2] and 850 nM in series [9]. For the same compound, the Alpha max in [3] is listed as 0.95. The half-life at 1 µM in series [4] and in series [5] was > 4 h each time. Besides, the Activity in series [6] is recorded as 64.6%. For the same compound, the “inhibition (INH)” value is “Active” in series [7] and “Not Active” in series [8].

On to `COc1cc(/C=C/C(=O)OCCCCN(C)CCCCCOC(=O)c2cc(OC)c(OC)c(OC)c2)cc(OC)c1OC`, for which the IC50 in [1] amounted to 270 nM. In series [10], the Stability result was “Stable”. For the same compound, the Alpha max in [3] is listed as 0.99. The half-life at 1 µM in series [4] and in series [5] was > 4 h throughout.
